The target of one data set is MC1R. The note with it: read-out: Ki for MC1R, cited from earlier work.
The target of data set [1] is MC5R. The note with it: read-out: Ki for MC5R; unlabeled peptide ligands; cited from earlier work.
On the set-up of data set [2]: species or system mouse. Conditions: mean±s.d. of 10 simulations.
The test system of data set [3] is A375/MC1R and A375 xenograft tumors. Kind of data set: in vivo. Conditions: female, nu/nu, mouse, 5 nmol/kg.
The next data set in a line: in vivo. Conditions: female, nu/nu, mouse.
Data set [4] deals with MC5R. Put plainly: Co-injection of MC5R-selective ligand to block kidney uptake of probe. Type of data set: in vivo, mouse. Conditions: 5 nmol/kg MC1RL-800 co-injected with 1 nmol/kg MC5R-selective ligand, 2 h. The method, boiled down: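 Female nu/nu mice (6–8 weeks) carried s.c. xenografts: 1 × 10⁶ A375/MC1R cells in the right flank and parental A375 cells in the left. At 500–800 mm³ tumor volume, mice received 5 nmol/kg MC1R ligand–IRDye800CW i.v. (tail vein, in 100 μL sterile saline) co-injected with 1 nmol/kg MC5R-specific ligand. Fluorescence imaging used mean pre-injection tumor signal subtracted from normalized post-injection ROI intensities.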

Read-outs that look alike come from different tables or passages of the source. [ ]: non-standard residue; d: D form. d2Nal = N[C@H](Cc1ccc2ccccc2c1)C(=O)O; Nle = CCCC[C@H](N)C(=O)O

Here are results for 3 compounds from paper PMC3785103 (Molecular pharmaceutics, 2013).

In the case of “4-phenylbutyryl-His-DPhe-Arg-Trp-Gly-Lys(hex-5-ynoyl)-NH2 [unlabeled ligand]”, the Ki on MC1R (unlabeled peptide ligands) was 0.24 nM; at MC5R [1] it was 46 nM.

Consider `CC1(C)C(=CC=C2CCCC(C=CC3=[N+](CCCCS(=O)(=O)[O-])c4ccc(S(=O)(=O)O)cc4C3(C)C)=C2Oc2ccc(S(=O)(=O)O)cc2)N(CCCCCC(=O)NCCN2C(=O)CC(SCCC(=O)NCCCC[C@H](NC(=O)CNC(=O)[C@H](Cc3c[nH]c4ccccc34)NC(=O)[C@H](CCCNC(=N)N)NC(=O)[C@@H](Cc3ccccc3)NC(=O)[C@H](Cc3c[nH]cn3)NC(=O)CCCc3ccccc3)C(N)=O)C2=O)c2ccc(S(=O)(=O)O)cc21` (stereo partly drawn) [MC1RL-800, 4-phenylbutyryl-His-DPhe-Arg-Trp-Gly-Lys(Mpr-IRDye800CW)-NH2], for which, in data set [2], the “Kki, rate of accumulation of ligand in the kidney specific binding compartment” value is listed as 1E-2+6.8E-3 (NU.h)^−1; the “Kko, rate of clearance of ligand from kidney back to the bloodstream” value was 0.96 ± 0.14 h⁻¹; the “Kni, rate of accumulation in non-specific tissue” value is 1.8 ± 0.2 (NU.h)^−1; the “Kno, rate of clearance from non-specific tissue” value is 2.3 ± 0.6 h⁻¹. For the same compound, the “Kto, rate of clearance from tumor specific binding compartment” value in data set [2] is listed as 26+12 (h)^−1. Also, the “Kti, rate of probe accumulation in tumor specific binding compartment” value in data set [2] (fit to 3 nmol/kg ex vivo data) is given as 2.7+1.4 (NU.h)^−1. For the same compound, the Ki on MC1R (NIRF dye conjugates) was 0.4 ± 0.1 nM. For the same compound, the “half-life (clearance) in the tumor” value in data set [3] is around 22 h. Moreover, the half-life in the data set “in vivo” (5 nmol/kg, half-life (clearance) in the tumor) is 22 h. Moreover, the half-life in “in vivo” (half-life (clearance) in negative tissue) was 16 h. The “decrease of A375/MC1R tumor signal” value in the data set with MC5R [4] was determined as 28%.

As for “H-YV[Nle]GH[d2Nal]R[dF]DRFG-NH2 [reference compound]”, the Ki at MC1R (unlabeled peptide ligands) was 5.6 nM; at MC5R [1] it was 0.71 nM.

What is called Ki is the equilibrium dissociation constant of an inhibitor or competing ligand from its target. By half-life is commonly meant the time in which the quantity being followed falls by half.
